Measurements reported in ChEMBL document CHEMBL2157972, “Selenophene-containing inhibitors of type IIA bacterial topoisomerases” (J Med Chem, 2011).
pIC50: −log10 of the molar value. Values after ≈ are worked out from the molar mass of the structure shown.

Tests used:
Staphylococcus aureus [1] = experiment: Antibacterial activity against methicillin-sensitive Staphylococcus aureus ATCC 29213; format: functional
In short: (§1)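 Read-out is the minimum inhibitory concentration (MIC), reported in μg/mL, from standard antimicrobial susceptibility testing.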

Staphylococcus aureus [2] = experiment: Antibacterial activity against methicillin-resistant Staphylococcus aureus ATCC 700699; format: functional; in short: as §1
[3] = Cytotoxicity against human Hep2 cell line after 72 hrs; format: cell-based; conditions: HEp-2 cells
In short: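 Human laryngeal epidermoid carcinoma Hep2 cells were exposed for 72 h.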

DNA gyrase = DNA gyrase (Staphylococcus aureus, UniProt P0A0K8+P20831); experiment: Inhibition of Staphylococcus aureus DNA gyrase by supercoiling assay; format: protein-complex assay
[4] = Cytotoxicity against […] CHO cell line after 72 hrs; format: cell-based, Cricetulus griseus; conditions: chinese hamster, CHO cells
Staphylococcus aureus [5] = experiment: Antibacterial activity against fluoroquinolone resistant Staphylococcus aureus 1-FQR2M BK2384 expressing GyrA Ser84Leu mutant and GrlA Ser80Phe mutant; format: functional; in short: as §1
[6] = molecular target: T1, Voltage-gated inwardly rectifying potassium channel KCNH2 (Homo sapiens, UniProt Q12809); experiment: Inhibition of human ERG expressed in mammalian cells by patch clamp method; format: cell-based
Staphylococcus aureus [7] = experiment: Antibacterial activity against fluoroquinolone resistant Staphylococcus aureus 2-FQR2M NY2746 expressing GyrA Ser84Leu mutant and GrlA Ser80Phe mutant; format: functional; in short: as §1
Staphylococcus aureus [8] = experiment: Antibacterial activity against fluoroquinolone resistant Staphylococcus aureus 5-FQR4M BSA678 expressing GyrA Ser84Leu and Ser85Pro mutant and GrlA Ser80Phe and Glu84Lys mutant; format: functional; in short: as §1
[9] = Cytotoxicity against human HeLa cell line after 72 hrs; format: cell-based; conditions: HeLa cells
[10] = Cytotoxicity against human HepG2 cell line after 72 hrs; format: cell-based; conditions: HepG2 cells
Staphylococcus aureus [11] = experiment: Antibacterial activity against fluoroquinolone resistant Staphylococcus aureus 3-FQR3M ATCC 700699 expressing GyrA Ser84Leu mutant and Glu409Lys mutant and GrlA Ser80Phe mutant; format: functional; in short: as §1
[12] = Inhibition of Staphylococcus aureus topoisomerase 4 by decatenation assay
In short: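 Enzyme activity was measured by topoisomerase IV decatenation using S. aureus enzyme. Inhibition is reported as a concentration in μM.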

Staphylococcus aureus [13] = experiment: Antibacterial activity against fluoroquinolone resistant Staphylococcus aureus 4-FQR3M BSA643 expressing GyrA Ser84Leu mutant and GrlA Ser80Tyr and Glu84Gly mutant; format: functional; in short: as §1
hERG (KCNH2) = hERG (KCNH2) (Homo sapiens, UniProt Q12809); experiment: Inhibition of human ERG expressed in mammalian cells at 10 uM by patch clamp method; format: cell-based; conditions: mammalian cells that express hERG
Staphylococcus aureus [14] = experiment: Antimicrobial activity against fluoroquinolone sensitive Staphylococcus aureus; format: functional
In short: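 Standard susceptibility testing. The read-out is the minimum inhibitory concentration, reported in μg/mL.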

Staphylococcus aureus [15] = experiment: Antimicrobial activity against fluoroquinolone resistant Staphylococcus aureus; format: functional; in short: as §1
[16] = molecular target: T1, Voltage-gated inwardly rectifying potassium channel KCNH2

Compound	MIC (Staphylococcus aureus [1])	MIC (Staphylococcus aureus [2])	CC50 at 72 h [3]	pIC50 (DNA gyrase)	further results
COc1ccc2nccc([C@H](O)CC[C@@H]3CCN(CCSc4ccc(C=O)[se]4)C[C@@H]3C(=O)O)c2c1 (mixture of isomers)	16 µg/mL	16 µg/mL	> 100 µM	5.05	–
COC(=O)[C@H]1CN(CCSc2ccco2)CC[C@H]1CCC(=O)c1ccnc2ccc(OC)cc12	–	> 32 µg/mL	–	–	–
COc1ccc2nccc([C@@H](O)CC[C@@H]3CCN(CCSc4ccco4)C[C@@H]3C(=O)O)c2c1 (mixture of isomers)	2 µg/mL	2 µg/mL	> 100 µM	5.33	CC50 at 72 h [4]: > 100 µM; MIC (Staphylococcus aureus [5]): 4 µg/mL; pIC50 [6]: > 4.52; MIC (Staphylococcus aureus [7]): 2 µg/mL; MIC (Staphylococcus aureus [8]): 8 µg/mL; CC50 at 72 h [9]: > 100 µM; CC50 at 72 h [10]: > 100 µM; MIC (Staphylococcus aureus [11]): 2 µg/mL; pIC50 [12]: < 4.00; MIC (Staphylococcus aureus [13]): 4 µg/mL; inhibition at 10 µM (hERG (KCNH2)): 27%
COc1ccc2nccc([C@@H](O)CC[C@@H]3CCN(CCS(=O)(=O)c4ccc[se]4)C[C@@H]3C(=O)O)c2c1 (mixture of isomers)	> 64 µg/mL	> 64 µg/mL	> 100 µM	< 4.00	–
COc1c(N2C[C@@H]3CCCN[C@@H]3C2)c(F)cc2c(=O)c(C(=O)O)cn(C3CC3)c12 [MOXIFLOXACIN]	0.06 µg/mL (≈ 0.149 µM)	4 µg/mL (≈ 9.96 µM)	> 100 µM	–	MIC (Staphylococcus aureus [5]): 1 µg/mL (≈ 2.49 µM); MIC (Staphylococcus aureus [7]): 8 µg/mL (≈ 19.9 µM); MIC (Staphylococcus aureus [8]): > 64 µg/mL; MIC (Staphylococcus aureus [11]): 4 µg/mL (≈ 9.96 µM); pIC50 [12]: 6.00; MIC (Staphylococcus aureus [13]): 16 µg/mL (≈ 39.9 µM)
COC(=O)[C@H]1CN(CCSc2sccc2P(=O)(OC(C)C)OC(C)C)CC[C@H]1CCC(=O)c1ccnc2ccc(OC)cc12	–	> 32 µg/mL	–	–	–
COc1ccc2nccc(C(O)CC[C@@H]3CCN(CCSc4ccc(C(=O)O)[se]4)C[C@@H]3C(=O)O)c2c1 (mixture of isomers)	> 64 µg/mL	> 64 µg/mL	> 100 µM	< 4.00	–
COc1ccc2nccc([C@H](O)CC[C@@H]3CCN(CCSc4ccc[se]4)C[C@@H]3C(=O)O)c2c1 (mixture of isomers)	0.5 µg/mL	0.5 µg/mL	> 100 µM	6.15	CC50 at 72 h [4]: > 100 µM; MIC (Staphylococcus aureus [5]): 1 µg/mL; MIC (Staphylococcus aureus [7]): 1 µg/mL; MIC (Staphylococcus aureus [8]): 2 µg/mL; CC50 at 72 h [9]: > 100 µM; CC50 at 72 h [10]: > 100 µM; MIC (Staphylococcus aureus [11]): 0.5 µg/mL; pIC50 [12]: 4.16; MIC (Staphylococcus aureus [13]): 1 µg/mL
COc1ccc2nccc([C@@H](O)CC[C@@H]3CCN(CCSc4sccc4P(=O)(OC(C)C)OC(C)C)C[C@@H]3C(=O)O)c2c1 (mixture of isomers)	> 64 µg/mL	> 64 µg/mL	> 98 µM	< 4.00	–
COc1ccc2nccc([C@@H](O)CC[C@@H]3CCN(CCSc4cccs4)C[C@@H]3C(=O)O)c2c1 (mixture of isomers)	0.25 µg/mL	0.13 µg/mL	> 100 µM	5.85	CC50 at 72 h [4]: > 100 µM; MIC (Staphylococcus aureus [5]): 0.25 µg/mL; MIC90 (Staphylococcus aureus [14]): 1 µg/mL; MIC (Staphylococcus aureus [7]): 0.25 µg/mL; MIC (Staphylococcus aureus [8]): 0.5 µg/mL; CC50 at 72 h [9]: > 100 µM; CC50 at 72 h [10]: > 100 µM; MIC90 (Staphylococcus aureus [15]): 0.5 µg/mL; MIC (Staphylococcus aureus [11]): 0.13 µg/mL; pIC50 [12]: 4.35; MIC (Staphylococcus aureus [13]): 0.25 µg/mL
COC(=O)[C@H]1CN(CCSc2ccc[se]2)CC[C@H]1CCC(=O)c1ccnc2ccc(OC)cc12	–	> 32 µg/mL	–	–	–
COc1ccc2nccc([C@H](O)CC[C@@H]3CCN(CCSc4ccc(C#N)[se]4)C[C@@H]3C(=O)O)c2c1 (mixture of isomers)	> 64 µg/mL	> 64 µg/mL	65 µM	–	–
COc1ccc2nccc(C(O)CC[C@@H]3CCN(CCC(=O)N4CCCCC4)C[C@@H]3C(=O)O)c2c1 (mixture of isomers)	32 µg/mL	32 µg/mL	> 100 µM	4.97	–
COc1ccc2ncc(F)c([C@@H](O)CC[C@@H]3CCN(CCSc4cccs4)C[C@@H]3C(=O)O)c2c1	–	–	–	–	MIC90 (Staphylococcus aureus [14]): 1 µg/mL (≈ 1.98 µM); pIC50 [16]: 3.91; MIC90 (Staphylococcus aureus [15]): 0.5 µg/mL (≈ 0.991 µM)
COC(=O)[C@H]1CN(CCSc2ccc(C(F)F)[se]2)CC[C@H]1CCC(=O)c1ccnc2ccc(OC)cc12	–	> 32 µg/mL	–	–	–
